# Measured values pooled from the literature.
# Protocols differ between the studies behind these lines.
# Read-out: metabolic stability
# Species: rat
# Sample: liver microsomes
SMILES,conditions,half-life [min]
CCN(CC)Cc1ccc2cc(COC(=O)Nc3ccc(C(=O)NO)cc3)ccc2c1,pH 7.4,92.9
Cc1[nH]c(C)c(S(=O)(=O)Nc2ccc(C(F)(F)F)c(Cl)c2)c1C(=O)N(C)C,,5.7
COc1ccccc1Cn1nc(-c2ccc(CO)o2)c2ccccc21,"1 µM, pH 7.4",2
C=CCn1c(=O)c2cnc(Nc3ccc(N4CCN(C)CC4)cc3)nc2n1-c1ccc2c(n1)[C@@](O)(CC)CC2,,79
NCc1ccc(-c2nn(Cc3ccccc3)c3ccccc23)o1,"1 µM, pH 7.4",> 30
O=C1c2ccccc2C(=O)N1CCCN1CCN(C(c2ccc(F)cc2)c2ccc(F)cc2)CC1,100 ng/mL,3.9
N#Cc1ccc(C[C@H](Nc2c(Nc3ccc(F)cc3)c(=O)c2=O)C(=O)N2CCc3ccccc32)cc1,"10 µM, pH 7.4",20
OCc1ccc(-c2nn(Cc3ccccn3)c3cccnc23)o1,"1 µM, pH 7.4",> 30
N#Cc1ccc(C[C@H](NC(=O)c2cc3ccc(F)cc3[nH]2)C(=O)N2CCc3ccccc32)cc1,"10 µM, pH 7.4",105
COc1ccc(Cn2cc(CO[C@@H]3O[C@H]4[C@H](OC[C@H]4O)[C@H]3O)nn2)cc1,,120
N#Cc1ccc(C[C@H](Nc2nnc(-c3cccc(F)c3)s2)C(=O)N2CCc3ccccc32)cc1,"10 µM, pH 7.4",47
Cc1[nH]c(C)c(S(=O)(=O)Nc2ccc(C(F)(F)F)c(Cl)c2)c1C(=O)N1CCC(F)(F)C1,,8
COc1ncccc1Cn1nc(-c2ccc(CO)o2)c2ccccc21,"1 µM, pH 7.4",6
N#Cc1ccc(C[C@H](Nc2nnc(-c3ccc(F)cc3)s2)C(=O)N2CCc3ccccc32)cc1,"10 µM, pH 7.4",19.3
